This is a sample that favours compounds with a hit; in the whole collection about 2.5% have one here.
PAD4 inh: PAD4 (human) enzyme inhibition. Q9UM07. recombinant PAD4, RCA probe fluorescence polarization. inhibition, % at 6.36 µM. 330,000 compounds, 0.41% hits. AID 485272;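 active = percent inhibition above a cutoff equal to the mean of all tested compounds plus 3 SD, cut at about 15% in these data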;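 also: 0% = PAD4 with RCA probe and DMSO and 100% = probe without PAD4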
TDP2 inh: TDP2 (human) inhibition, absorbance primary screen; O95551; recombinant TDP2, T5PNP hydrolysis, p-nitrophenol absorbance 415 nm; inhibition, % at 12.8 µM; 370,000 compounds, 0.34% hits; AID 720702;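 active = inhibition above the mean of all tested compounds plus 3 SD, set per campaign, cut at about 25% in these data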;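 also: 0% = DMSO with enzyme and 100% = buffer with substrate but no TDP2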
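Test system: Human TDP2 enzyme | Reagent: 5 mM T5PNP | Compound dosing: 12.8 µM single point, 1% DMSO | Incubation: Enzyme reaction with compound for 2 h at 37 °C | Technique: p-Nitrophenol epi absorbance | Read-out: % inhibition relative to enzyme-containing and enzyme-free wells | Benchmarks: High control without enzyme, low control DMSO plus TDP2 | Replicates: Singlicate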
PRMT1 FP inh: inhibitors of human PRMT1; recombinant PRMT1, activity-based probe fluorescence polarization; Q99873; inhibition, % at 2.79 µM; 370,000 compounds, 1.3% hits;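 active = inhibition above about 21% made by adding two undisclosed values, limit read from the data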
E coli Lon inh: inhibitors of E. coli Lon protease | P0A9M0 | purified E. coli Lon protease, fluorescence polarization | inhibition, % at 7.94 µM | 360,000 compounds, 0.42% hits; in the data active = inhibition above about 13%, passing the limit was not always enough;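 also: 0% = enzyme with probe and DMSO and 100% = no enzyme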
GSTO1 inh: GSTO1 inhibition, counter-screen for RBBP9 inhibitors; recombinant GSTO1, activity-based probe fluorescence polarization; inhibition, % at 5.96 µM; 300,000 compounds, 1.1% hits; AID 1974;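 active = inhibition above the campaign mean inhibition plus 3 SD, cut at about 35% in these data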;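 also: 0% = GSTO1-1 with DMSO and 100% = wells lacking GSTO1-1 enzyme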
PAD4 FP conf: confirmation of human PAD4 inhibitors | 1,200 compounds, 28% hits | inhibition, % at 6.36 µM | shares compounds with PAD4 inh | recombinant PAD4, RCA probe fluorescence polarization;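 active = mean inhibition across replicates above the hit cutoff set by the earlier primary screen, cut at about 15% in these data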;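 also: inhibitors block active-site labeling by the probe so polarization falls; 0% = PAD4 with probe and DMSO and 100% = probe without PAD4 enzyme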
* = called active by the depositor; nt = no result given.

SMILES	PAD4 inh	TDP2 inh	PRMT1 FP inh	E coli Lon inh	GSTO1 inh	PAD4 FP conf
C=C(C)C#CCNCc1ccccc1	nt	8	-2	nt	nt	nt
COc1ccc(CCNC(=O)COc2nsnc2N2CCOCC2)cc1OC	44*	-6	0	-8	-10	-3
O=C(NCCCNC(=O)c1ccccc1F)c1ccco1	37*	4	2	-4	2	0
CCn1c(CSc2nc3ccccc3[nH]2)nc2cc(C(=O)O)ccc21	32*	-1	2	6	12	34*
CCCS(=O)(=O)c1cn2cccc(N)c2c1S(=O)(=O)CCC	18*	17	33*	18	15	7
CCC(=O)N(Cc1cc(=O)[nH]c2ccccc12)c1cccc(C)c1	46*	-4	-1	-3	-4	33*
CSCc1cccc(C(=O)OC(C)C(=O)Nc2c(C)n(C)n(-c3ccccc3)c2=O)c1 (stereo unspecified)	24*	-1	-1	0	nt	6
COC(=O)c1cc2c(c3c4cc(F)ccc4n(S(=O)(=O)c4cccc(C)c4)c13)C(=O)N(Cc1ccc(C(F)(F)F)cc1)C2	nt	-4	4	nt	nt	nt
O=C(Nc1ccncc1)c1ccc2ncsc2c1	0	8	-1	-10	5	nt
Cc1ccc(/C(=N/Nc2nc3ccccc3s2)C2=C(O)c3ccccc3C2=O)cc1	42*	10	2	-2	-17	17*
CCNC(=S)NNC(=O)Cn1c(=O)c2c(ncn2CCOC)n(Cc2ccccc2)c1=O	1	-10	2	3	1	nt
COCCn1c(=S)[nH]c2sc3c(c2c1=O)CCC(C)C3 (stereo unspecified)	2	3	3	-7	-9	nt
O=C(O)CN1C(=O)/C(=C\c2cc(Br)ccc2OCc2ccc(F)cc2)SC1=S	-4	24	2	-8	-9	nt
Cc1noc(C)c1S(=O)(=O)N(C)C[C@H]1Oc2c(NS(=O)(=O)c3cn(C)cn3)cccc2C(=O)N([C@H](C)CO)C[C@@H]1C	37*	5	-2	6	nt	6
COc1ccc(CN(C)C(C#Cc2ccccc2)Cc2ccccc2)c(OC)c1 (stereo unspecified)	nt	5	-3	nt	nt	nt
COc1ccc(NC(=O)Nc2c[nH]c(=O)[nH]c2=O)cc1	15*	3	-3	1	26	-1
O=C(Nc1ccc(Cl)cc1)C1Cc2c(-c3cccc(F)c3)ccnc2O1 (stereo unspecified)	nt	-14	-5	-4	nt	nt
CCOc1ccc2nc(NC(=O)c3ccco3)sc2c1	17*	-22	2	5	2	13
O=C(COC(=O)c1ccc(S(=O)(=O)C(F)F)cc1)Nc1ccccc1C(=O)NC1CC1	15*	2	-7	-2	nt	4
CCc1ccc(Nc2ccc3nonc3c2[N+](=O)[O-])cc1	-5	-11	1	-9	4	nt
CC(=O)c1ccc(Sc2nnnn2-c2ccccc2)c([N+](=O)[O-])c1	17*	8	1	14	13	14
COc1ccc(-c2c/c(=N\c3nc(-c4ccccc4)c(C)s3)c3ccccc3o2)cc1O	33*	-6	-3	-15	-14	17*
CCCn1c(CN2CCN(C(=O)OCC)CC2)nc2cc(NC(=O)CC)ccc21	15*	1	0	-3	10	2
O=C(COc1ccccc1Cl)Nc1ccc2[nH]c(=O)[nH]c2c1	nt	19	-3	-3	nt	nt
O=C1c2ccccc2C(=O)N1Cc1ccc2c(c1)OCO2	-1	-6	0	-1	2	nt
SMILES	PAD4 inh	TDP2 inh	PRMT1 FP inh	E coli Lon inh	GSTO1 inh	PAD4 FP conf
COc1cc(Cl)c(NC2=CC(=O)C(=O)c3ccccc32)c(OC)c1	41*	8	0	-3	nt	52*
CCOC(=S)SCC(=O)Nc1nc(-c2ccccc2)cs1	25*	16	26*	2	3	25*
Cc1cc(C)c(S(=O)(=O)Nc2ccc(Cl)cn2)c(C)c1	21*	4	-1	-4	4	1
NC(=O)c1ccc(SCC(=O)OCC(=O)N2CCCCC2)c([N+](=O)[O-])c1	-4	-5	4	-1	4	nt
CC(=O)N1CCN(c2ccc(NCc3cccs3)cc2)CC1	17*	16	5	4	15	-3
CCOC(=O)c1c(CSC(=N)N)n(C)c2cc(Br)c(OC(C)=O)cc12	38*	-6	2	6	-23	44*
CCOC(=O)C1CCN(CC(=O)N2CCc3ccccc32)CC1	38*	1	3	-7	-1	2
CC(CC(=O)Nc1ccc(Cl)c(S(=O)(=O)N2CCOCC2)c1)c1ccccc1 (stereo unspecified)	nt	12	1	6	nt	nt
O=C(CN1CCOCC1)Nc1nc2ccc(Br)cc2s1	17*	-4	39*	-5	1	9
Cc1ccc(OCC(=O)OCC(=O)NC2CCS(=O)(=O)C2)cc1C (stereo unspecified)	nt	4	4	-7	nt	nt
Cn1c(=O)c2c(ncn2CC(=O)Nc2nc(-c3ccccc3Cl)cs2)n(C)c1=O	90*	-4	6	4	-2	2
CN(Cc1ccccc1)C1(CNC(=O)CCC(F)(F)F)Cc2ccccc2C1	1	-1	-3	-1	2	nt
COc1ccc(C(=O)CC(c2ccccc2)S(=O)(=O)c2ccc(C)cc2)cc1 (stereo unspecified)	-1	nt	nt	nt	1	nt
C[C@@H]1CN([C@H](C)CO)C(=O)CCCn2nncc2CO[C@@H]1CN(C)C(=O)Nc1ccc2c(c1)OCO2	nt	4	1	-1	nt	nt
O=C(CSC1=NCCN1)NC1CCCCCC1	0	-3	5	-4	1	nt
COc1ccc2ccccc2c1/C=N/Nc1cccc(C(=O)O)c1	21*	-1	12	-8	15	2
Cc1cc(C)cc(NC(=S)/C(=C(\[O-])c2ccc(Cl)s2)[n+]2cccc(C)c2)c1	90*	-13	1	-5	-2	-4
CCCC(=O)N(Cc1cc(=O)[nH]c2ccccc12)c1ccc(C)cc1	23*	-15	7	-3	-15	27*
N#C/C(=C\c1cccnc1)C(=O)Nc1ccc(O)cc1F	18*	2	3	-1	-4	7
COc1ccc(C(C(=O)NC2CCCCC2)n2c(=O)c(-c3ccco3)nc3ccccc32)cc1 (stereo unspecified)	nt	4	13	nt	nt	nt
COC(=O)C1CN(C2CCCC2)CCS(=O)(=O)N1Cc1ccc(F)cc1 (stereo unspecified)	nt	9	-6	nt	nt	nt
CCOC(=O)Cc1nnc(NC(=O)CSc2nnc3c(n2)[nH]c2ccccc23)s1	22*	1	2	10	11	5
CCC(C)n1c(NC(=O)c2ccccc2)c(C#N)c2nc3ccccc3nc21 (stereo unspecified)	29*	77*	-2	-27	24	-17

Source: PubChem BioAssay (The Scripps Research Institute Molecular Screening Center)
